Source: PubChem BioAssay AID651783 (The Scripps Research Institute Molecular Screening Center, 2012)
In all, about 2,400 compounds went through this assay and about 2,000 (83%) were called active.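 Rule for the calls: active = activation above a cutoff set at the run's mean compound activation plus 3 SD (cut at about 39% in these data); inactive = the rest.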 So high a share suggests a set chosen from earlier hits. Only a sample is shown.

The compounds below were run against Trace amine-associated receptor 1 (Homo sapiens) (UniProt Q96RJ0) (assay: activators of TAAR1 calcium signal, triplicate retest – Fluo-8 calcium fluorescence, CHO RD-HGA16 cells, confirmation (AID 651783;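 note: promiscuous G-alpha-16 overexpression reroutes TAAR1 signalling from cAMP to calcium; peak fluorescence divided by basal pre-compound fluorescence per well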)). Details: CHO RD-HGA16 TAAR1, Fluo-8 calcium fluorescence; at 3 µM; active compounds read high; scaled: DMSO 0%, maximal phenethylamine 100%.
Chain of Trace amine-associated receptor 1 (Homo sapiens) (Q96RJ0 whole entry, looked up): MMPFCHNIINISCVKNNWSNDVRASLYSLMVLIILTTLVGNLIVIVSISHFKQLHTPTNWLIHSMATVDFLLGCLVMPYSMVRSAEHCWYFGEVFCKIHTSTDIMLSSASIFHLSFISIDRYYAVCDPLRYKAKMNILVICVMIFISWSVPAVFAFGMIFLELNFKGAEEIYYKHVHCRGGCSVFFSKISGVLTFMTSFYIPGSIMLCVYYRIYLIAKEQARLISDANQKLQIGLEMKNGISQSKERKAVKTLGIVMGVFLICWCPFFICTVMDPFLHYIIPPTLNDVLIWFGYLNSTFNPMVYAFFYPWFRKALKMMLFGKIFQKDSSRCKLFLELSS
Method in brief: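 System: hTAAR1/Gα16 CHO (RD-HGA16) cell line | Compound: Single nominal final dose of 3 µM per compound | Schedule: Fluo-8 dye loading 75 min 37 °C, then 30 min room temperature | Technique: Fluo-8 calcium signal, kinetic fluorescence read | Read-out: % activation from max-to-basal fluorescence ratio, DMSO-to-PEA scaled | Replicates: Triplicate wells per compound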

activation, inactive:
O=C(Nc1ccc(Cl)cc1)N1CCc2[nH]c3ccccc3c2C1 21.7%, CC(Oc1ccc(Cl)cc1)C(=O)OCC(=O)Nc1ncc(Cl)cc1Cl (configuration not stated) 30.3%, CCC(c1nnnn1Cc1ccco1)N(CCc1ccccc1)Cc1cc2ccc(OC)cc2[nH]c1=O (configuration not stated) 30.9%, O=C(NCCc1ccccc1)/C(=C\c1ccc([N+](=O)[O-])cc1)NC(=O)c1ccccc1 34.4%, Cc1cc(=O)oc2c(C)c(OCC(=O)NCCN3CCOCC3)ccc12 2.28%, COCCCn1c(Cc2csc(Nc3cccc(Cl)c3)n2)nnc1SCC(=O)OC1CCCCC1 -1.89%, Cc1ccc(Sc2cc(N3CCOCC3)nc(-c3ccccc3)n2)cc1 19.1%, CCN(CC)c1ccc2oc(=O)c(C)nc2c1 34.1%, Cc1cccc(NC(=O)C(C)N2C(=O)C3C4CC(C(Br)C4Br)C3C2=O)c1 (configuration not stated) 33.9%

activation, active:
CCCCCc1c(-c2cccc(Br)c2)ncn1CCc1ccccc1OC 37.5%, COc1ccc(CC(N)c2csc(NC(=O)Cc3ccccc3)n2)cc1 (configuration not stated) 57.8%, NC(Cc1ccccc1)c1csc(Nc2cc(Oc3ccccc3)ncn2)n1 (configuration not stated) 87%, O=C1CCCC(O)=C1C=NCCc1ccccc1 74.5%, O=Cc1c(NCCc2cccc(F)c2)c2ccccc2[nH]c1=O 78.3%, CCCCCc1c(-c2ccc(OC)c(OC)c2)ncn1CCc1ccccc1OC 98.3%, O=C(O)C1C2C=CC(O2)C1C(=O)NCCc1cccc(Cl)c1 (configuration not stated) 101%, Cc1ccc(Cl)cc1N1CCN(C(=O)c2cccc3c(=O)c(C)c(-c4ccccc4)oc23)CC1 113%, COc1ccc(OC)c(C(c2nnnn2C(C)(C)C)N2CCc3ccccc3C2)c1 (configuration not stated) 66.7%, O=C(CCCN=C1NS(=O)(=O)c2ccccc21)OCC(=O)c1ccc(F)c(F)c1 83.8%, Nc1cccc2c1C(=O)N(Cc1nnc(-c3ccccc3Br)o1)C2=O 100%, COc1ccc2c(c1)OC(O)(C(F)(F)C(F)F)CC2=O (configuration not stated) 38.7%, CCC(c1nnnn1Cc1ccco1)N(CCc1ccccc1)Cc1cc2cccc(C)c2[nH]c1=O (configuration not stated) 50.2%, c1ccc(C2CNCc3c2ccc2ccccc32)cc1 (configuration not stated) 88.2%, c1ccc2c(c1)C(=NC1CCCCC1)NC2=NC1CCCCC1 90.4%, Nc1nnn(CC(=O)N/N=C/c2ccccc2)n1 61.6%, CCCCc1c(-c2ccc(Br)cc2)ncn1CCc1ccccc1OC 68.2%, CCCCCCCCCCOC(=O)Cn1c(COc2ccc(C)cc2)[n+](C)c2ccccc21 109%, O=C(NNC(=S)NC(=O)c1cn(-c2ccccc2)nc1-c1ccccc1)c1ccncc1 103%, CCOC(=O)Cc1csc(NC(=O)Nc2ccccc2)n1 60.1%, CN(C)CCCN(C(=O)c1ccc(S(=O)(=O)N2CCCc3ccccc32)cc1)c1nc2ccc(F)cc2s1 62.2%, CN(C)c1ccc(/C=C2\NC(=S)N(Cc3ccccc3)C2=O)cc1 51.1%, Nc1c(C(=O)c2cccs2)sc2nsc(SCCN3CCCCC3)c12 85%, CCOc1ccc(Br)cc1CSC(=N)N 73.8%, COc1cc(OC)cc(C(=O)N[C@H](C(=O)OCC(=O)NC(C)c2ccccc2)C(C)C)c1 (some centres not stated) 41.1%, CCc1ccc(-c2nn(-c3ccccc3)cc2CSC(=N)N)cc1 58.1%, Oc1ccc2ccc3cccc[n+]3c2c1 60.5%, C[C@H](NC(=O)c1ccccc1)C(=O)OCC(=O)c1c[nH]c2ccccc12 79.6%, CCCn1c(O)c(CN2CCCC(C)C2)c(C)c(C#N)c1=O (configuration not stated) 85%, COc1ccc(OC)c(NC(=S)N2CCc3ccccc3C2)c1 87.5%, COc1ccc(C(=O)NC(=S)NNC(=O)CCc2ccccc2)cc1 115%, O=C(Nc1ccccc1)Nc1nnc(COc2ccccc2F)s1 71.7%, CCCOc1ccc(-c2c(C(=O)N/N=C/c3ccco3)nnn2-c2nonc2N)cc1 73.1%, CC(NC(=O)c1cc(-c2ccccc2)on1)c1ccccc1 (configuration not stated) 66.5%, COc1ccc2cc(-c3[nH]ncc3CNCCn3nc(C)cc3C)ccc2c1 57.6%, COc1ccc(C(=O)CN2C(=O)NC(C)(c3ccc(C)cc3)C2=O)cc1OC (configuration not stated) 46.6%, CC(C)(C)CC(=O)Nc1nc(C(N)Cc2ccc(C(F)(F)F)cc2)cs1 (configuration not stated) 99%, c1ccc2c(c1)OCC(CNc1ncnc3nc[nH]c13)O2 (configuration not stated) 210%, c1ccc(-c2csc(N3CCc4ccccc4C3)n2)cc1 81.8%, NC[C@H](Cc1ccccc1)NCCc1cc(C(F)(F)F)cc(C(F)(F)F)c1 55.9%, Cc1cc2nc3c(=O)[nH]c(=O)nc-3n(C[C@H](O)[C@H](O)[C@H](O)CO)c2cc1C 121%, Cc1ccc(S(=O)(=O)N(CC(=O)N2CCc3ccccc3C2)c2cccc(Cl)c2)cc1 56.1%, COc1ccc(C(=O)NNC(=S)NC(=O)c2ccccc2)cc1 127%, O=c1cnnc(Nc2ccccc2)[nH]1 80.2%, c1ccc(Nc2nc(N3CCOCC3)c3ccccc3n2)cc1 93.8%, CCCc1ccc(OCC(=O)NNC(=S)NC(=O)c2ccco2)cc1 93.8%, O=C(c1noc2c1CCCC2)N1CCc2ccccc2C1 68%, Cc1c(CNCCc2ccccc2)c(C(=O)O)c(C)n1-c1ccccc1 88.8%, Cc1ccc(O)c(NC(=S)NC(=O)COc2ccc(Br)cc2)c1 129%, C#CCOc1ccc(/C=C2/C(=O)NN(c3ccccc3)C2=O)cc1OC 88%, OC(CNCCc1ccc(Cl)cc1Cl)COc1ccccc1 (configuration not stated) 87.4%, CCCCc1c(-c2ccc(Cl)cc2)ncn1CCc1ccccc1OC 81%, CCCCOc1ccc(CSC(=N)N)cc1[N+](=O)[O-] 48%
